# Experiments:
# [1] = biological target: T1, Acetylcholinesterase (Homo sapiens, UniProt P22303); assay: Inhibition of recombinant human erythrocyte AChE using acetyl-or butyrylthiocholine iodide as substrate at 1 x 10^-6M preincubated for 5 mins followed by substrate addition and measured every min for 10 mins by Ellman's method relative to control; settings: dose 1.0 10^-6M, time 15.0 min
# In short: (§1)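 AChE from human erythrocytes (0.05 U final) or recombinant AChE (0.025 U final), diluted in 20 mM HEPES pH 8 with 0.1 % Triton X-100, in an Ellman assay. DTNB is 0.3 mM in phosphate buffer pH 7.4 and compound is in DMSO. Enzyme and compound are preincubated 5 min at 25 °C. Reaction starts with 1 mM acetylthiocholine iodide solution.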
# [2] = biological target: T2, 5-hydroxytryptamine receptor 4 (Homo sapiens, UniProt Q13639); assay: Inhibition of human recombinant 5HT4 receptor at 1 x 10^-6M incubated for 60 mins relative to control; settings: dose 1.0 10^-6M
# T2 sequence (Q13639 whole entry): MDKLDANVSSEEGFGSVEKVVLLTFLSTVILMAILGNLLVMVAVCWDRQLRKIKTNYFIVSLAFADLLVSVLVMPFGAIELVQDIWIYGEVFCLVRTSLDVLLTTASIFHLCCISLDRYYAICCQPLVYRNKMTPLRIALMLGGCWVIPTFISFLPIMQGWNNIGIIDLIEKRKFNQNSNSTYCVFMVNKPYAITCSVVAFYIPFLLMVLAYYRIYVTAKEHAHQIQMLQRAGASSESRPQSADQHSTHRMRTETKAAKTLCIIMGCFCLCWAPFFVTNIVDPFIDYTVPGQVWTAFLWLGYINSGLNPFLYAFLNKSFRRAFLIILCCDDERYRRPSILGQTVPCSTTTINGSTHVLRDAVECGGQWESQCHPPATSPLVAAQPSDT
# In short: (§2)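 Membranes (2.5 μg protein) from a stable recombinant line expressing h5-HT4(b) receptor. Incubated in duplicate at 25 °C for 60 min with 0.2 nM [3H]-GR113808 in 25 mM Tris pH 7.4, with drug at 10^-6 or 10^-8 M. GF/C filtration; non-specific binding defined with 30 μM serotonin. Ki from five-point inhibition curves, ± SD.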
# [3] = biological target: T2, 5-hydroxytryptamine receptor 4; assay: Inhibition of human recombinant 5HT4 receptor at 1 x 10^-8M incubated for 60 mins relative to control; settings: dose 1.0 10^-8M; in short: as §2
# [4] = biological target: T2, 5-hydroxytryptamine receptor 4; assay: Binding affinity to human recombinant 5HT4 receptor assessed as inhibition constant incubated for 60 mins
# [5] = biological target: T1, Acetylcholinesterase; assay: Inhibition of recombinant human erythrocyte AChE using acetyl-or butyrylthiocholine iodide as substrate preincubated for 5 mins followed by substrate addition and measured every min for 10 mins by Ellman's method
# [6] = biological target: T2, 5-hydroxytryptamine receptor 4; assay: Partial agonist activity at human recombinant 5HT4 receptor at 1 x 10^-8M incubated for 60 mins; assay type: functional
# [7] = biological target: Cholinesterase (Equus caballus, UniProt P81908); assay: Inhibition of equine serum BuChE using Acetyl and butyrylthiocholine iodide as substrate preincubated for 5 mins followed by substrate addition and measured every min for 10 mins by Ellman's method
# Sequence of Cholinesterase (P81908 whole entry): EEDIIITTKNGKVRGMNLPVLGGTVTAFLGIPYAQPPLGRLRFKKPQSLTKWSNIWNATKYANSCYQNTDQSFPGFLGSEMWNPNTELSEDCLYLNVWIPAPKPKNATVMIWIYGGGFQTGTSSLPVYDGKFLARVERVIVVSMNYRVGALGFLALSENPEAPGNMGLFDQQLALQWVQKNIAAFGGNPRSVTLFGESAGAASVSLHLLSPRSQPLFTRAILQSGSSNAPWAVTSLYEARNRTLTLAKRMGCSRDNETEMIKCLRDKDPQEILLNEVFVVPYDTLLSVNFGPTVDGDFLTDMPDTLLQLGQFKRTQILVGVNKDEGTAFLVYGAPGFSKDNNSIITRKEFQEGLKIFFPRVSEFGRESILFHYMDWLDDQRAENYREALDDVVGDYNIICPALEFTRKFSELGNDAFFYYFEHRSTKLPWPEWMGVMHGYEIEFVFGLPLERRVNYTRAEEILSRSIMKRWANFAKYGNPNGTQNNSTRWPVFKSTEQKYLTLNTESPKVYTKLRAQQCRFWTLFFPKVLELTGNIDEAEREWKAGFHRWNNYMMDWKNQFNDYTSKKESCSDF
# [8] = biological target: T2, 5-hydroxytryptamine receptor 4; assay: Partial agonist activity at human recombinant 5HT4 receptor expressed in […] cells assessed as cAMP accumulation in presence of serotonin by HTRF analysis; assay type: functional, cell-based
# In short: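 COS-7 cells grown in DMEM with 10 % dialyzed FCS and transiently transfected with HA-tagged h5-HT4R, then plated at 16,000 cells/well. At 24 h, cells were exposed for 10 min at 37 °C to 5-HT4 ligands in HEPES-buffered saline containing 0.1 % BSA and 0.1 mM RO-20-1724. Cells were lysed with 0.1 % Triton X-100 and cAMP measured by HTRF.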
# [9] = Intrinsic solubility of the compound at pH 12 by classical shake-flask method; assay type: physicochemical; settings: buffer
# In short: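 Shake-flask method: 1 mg compound in 4 mL pH 12 phosphate buffer with KCl, n = 3. Sonicated, shaken at room temperature for 48 h, centrifuged. Supernatant mixed 1:1 with acetonitrile/DMSO (99:1) and quantified by UV at 326 nm against a four-point calibration curve.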
# [10] = Thermodynamic solubility of compound at pH 7.4 by classical shake-flask method; assay type: physicochemical; settings: buffer, read-out: Therm_solubility
# In short: (§3)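 Shake-flask thermodynamic solubility (OECD 105, miniaturized). 1 mg of solid added to 4 mL of water or potassium phosphate buffer at pH 7.4 or 12 (n = 3), sonicated and shaken horizontally at room temperature for 48 h. After centrifugation, supernatant was mixed 1:1 with acetonitrile/DMSO and quantified by UV at 326 nm against a four-point calibration curve.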
# [11] = Thermodynamic solubility of compound by classical shake-flask method; assay type: physicochemical; settings: read-out: Therm_solubility; in short: as §3
# [12] = biological target: T3, P-glycoprotein (ABCB1) (Homo sapiens, UniProt P08183); assay: Inhibition of P-glycoprotein mediated Rhodamine-123 efflux in human NCI/ADR-RES cells assessed as increase in intracellular fluorescence at 10 uM incubated for 24 hrs relative to control; assay type: cell-based; settings: probe Rhodamine-123
# T3 sequence (P08183 whole entry): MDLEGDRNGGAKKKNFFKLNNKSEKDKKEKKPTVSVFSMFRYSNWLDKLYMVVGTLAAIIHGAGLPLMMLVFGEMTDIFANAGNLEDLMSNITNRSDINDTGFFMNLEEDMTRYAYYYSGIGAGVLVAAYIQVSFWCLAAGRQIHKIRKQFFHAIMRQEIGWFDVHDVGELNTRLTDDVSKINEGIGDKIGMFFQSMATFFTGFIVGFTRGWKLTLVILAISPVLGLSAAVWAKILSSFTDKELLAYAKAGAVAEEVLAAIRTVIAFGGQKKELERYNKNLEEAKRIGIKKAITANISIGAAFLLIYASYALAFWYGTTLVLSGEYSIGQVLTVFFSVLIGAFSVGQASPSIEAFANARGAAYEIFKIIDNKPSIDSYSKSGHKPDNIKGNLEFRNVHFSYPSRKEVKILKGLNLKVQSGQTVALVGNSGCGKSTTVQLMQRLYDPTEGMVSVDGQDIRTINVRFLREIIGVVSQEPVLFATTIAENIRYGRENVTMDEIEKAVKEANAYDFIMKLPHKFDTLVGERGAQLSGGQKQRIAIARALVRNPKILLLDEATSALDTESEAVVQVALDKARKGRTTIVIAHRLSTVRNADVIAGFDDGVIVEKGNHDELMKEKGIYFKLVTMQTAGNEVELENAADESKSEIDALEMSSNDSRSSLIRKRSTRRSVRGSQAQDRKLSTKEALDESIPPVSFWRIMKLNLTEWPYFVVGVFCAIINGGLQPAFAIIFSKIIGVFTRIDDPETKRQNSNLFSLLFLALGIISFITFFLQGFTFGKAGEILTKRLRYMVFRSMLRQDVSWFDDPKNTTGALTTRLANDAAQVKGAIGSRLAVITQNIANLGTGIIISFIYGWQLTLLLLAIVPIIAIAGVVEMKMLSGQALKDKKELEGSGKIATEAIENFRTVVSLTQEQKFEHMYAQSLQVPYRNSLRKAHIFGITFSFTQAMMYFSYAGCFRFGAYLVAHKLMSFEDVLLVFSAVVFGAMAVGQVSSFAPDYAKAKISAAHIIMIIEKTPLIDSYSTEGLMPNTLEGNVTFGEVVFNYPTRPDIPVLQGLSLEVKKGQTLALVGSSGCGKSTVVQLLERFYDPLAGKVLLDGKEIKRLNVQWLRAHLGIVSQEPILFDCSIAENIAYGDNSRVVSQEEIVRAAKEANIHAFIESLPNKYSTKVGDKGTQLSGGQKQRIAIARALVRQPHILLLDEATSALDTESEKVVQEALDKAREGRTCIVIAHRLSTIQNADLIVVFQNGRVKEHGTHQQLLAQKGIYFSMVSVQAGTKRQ
# In short: (§4)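 NCI/ADR-RES cells in RPMI with 10 % FCS, seeded 24 h before the assay. […] Washed three times, lysed in Tris/SDS, fluorescence read (ex 507/em 528 nm). Cyclosporin A as positive control.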
# [13] = biological target: T3, P-glycoprotein (ABCB1); assay: Inhibition of P-glycoprotein mediated Rhodamine-123 efflux in human NCI/ADR-RES cells assessed as increase in intracellular fluorescence at 1 uM incubated for 24 hrs relative to control; assay type: cell-based; settings: probe Rhodamine-123; in short: as §4
# [14] = Cytotoxicity against human MRC5 cells assessed as growth inhibition at 10 uM incubated for 72 hrs by MTS assay relative to control; assay type: toxicity, cell-based; settings: read-out: Activity
# In short: (§5)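 MRC5-SV2 cells in D-MEM with 10 % FCS, treated 24 h after plating with compound from DMSO stock (DMSO 1 % final). After 72 h, MTS added for 3 h at 37 °C and absorbance read at 490 nm. Growth inhibition = (1 − OD treated/OD control) × 100, triplicate experiments.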
# [15] = Cytotoxicity against human MRC5 cells assessed as growth inhibition at 1 uM incubated for 72 hrs by MTS assay relative to control; assay type: toxicity, cell-based; settings: read-out: Activity; in short: as §5
# [16] = Mutagenicity in Salmonella typhimurium TA97a by Ames test; assay type: toxicity; settings: salmonella enterica subsp. enterica serovar typhimurium
# In short: (§6)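 Semi-quantitative spot test with S. typhimurium TA97a, TA98, TA100 and TA102, with and without S9 mix.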
# [17] = Mutagenicity in Salmonella typhimurium TA98 by Ames test; assay type: toxicity; settings: salmonella enterica subsp. enterica serovar typhimurium; in short: as §6
# [18] = Mutagenicity in Salmonella typhimurium TA100 by Ames test; assay type: toxicity; settings: salmonella enterica subsp. enterica serovar typhimurium; in short: as §6
# [19] = Mutagenicity in Salmonella typhimurium TA102 by Ames test; assay type: toxicity; settings: salmonella enterica subsp. enterica serovar typhimurium; in short: as §6
# [20] = Oral bioavailability in Wistar rat at 1 to 9 mg/kg; assay type: ADME, organism-based; settings: in vivo, dose 1-9 mg/kg
# In short: (§7)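 Oral doses of 1, 3 and 9 mg/kg alongside iv and ip dosing, in 0.9 % saline, n = 3 per dose. Terminal plasma under isoflurane at six time points, UHPLC–MS/MS quantification. Bioavailability from non-compartmental AUCs, with the methods giving F = (AUCpo/AUCip) × (Doseip/Dosepo).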
# [21] = Oral bioavailability in C57BL6 mouse at 1 to 9 mg/kg; assay type: ADME, organism-based; settings: in vivo, dose 1-9 mg/kg; in short: as §7
# [22] = AUC in Wistar rat at 3 mg/kg, ip; assay type: ADME, organism-based; settings: in vivo
# In short: (§8)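 Single ip dose in 0.9 % saline (10 mL/kg mouse, 2 mL/kg rat), n = 3 per dose. CSF from cisterna magna and cardiac-puncture blood taken under isoflurane at six time points. Protein precipitation, then UHPLC–MS/MS (LLOQ 1 ng/mL). AUC0–∞ by linear trapezoidal non-compartmental analysis.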
# [23] = AUC in C57BL6 mouse at 3 mg/kg, ip; assay type: ADME, organism-based; settings: in vivo; in short: as §8
# [24] = biological target: T1, Acetylcholinesterase; assay: Inhibition of recombinant human erythrocyte AChE using acetyl-or butyrylthiocholine iodide as substrate at 1 x 10^-5M preincubated for 5 mins followed by substrate addition and measured every min for 10 mins by Ellman's method relative to control; settings: dose 1.0 10^-5M, time 15.0 min; in short: as §1
# T1 sequence (P22303 whole entry): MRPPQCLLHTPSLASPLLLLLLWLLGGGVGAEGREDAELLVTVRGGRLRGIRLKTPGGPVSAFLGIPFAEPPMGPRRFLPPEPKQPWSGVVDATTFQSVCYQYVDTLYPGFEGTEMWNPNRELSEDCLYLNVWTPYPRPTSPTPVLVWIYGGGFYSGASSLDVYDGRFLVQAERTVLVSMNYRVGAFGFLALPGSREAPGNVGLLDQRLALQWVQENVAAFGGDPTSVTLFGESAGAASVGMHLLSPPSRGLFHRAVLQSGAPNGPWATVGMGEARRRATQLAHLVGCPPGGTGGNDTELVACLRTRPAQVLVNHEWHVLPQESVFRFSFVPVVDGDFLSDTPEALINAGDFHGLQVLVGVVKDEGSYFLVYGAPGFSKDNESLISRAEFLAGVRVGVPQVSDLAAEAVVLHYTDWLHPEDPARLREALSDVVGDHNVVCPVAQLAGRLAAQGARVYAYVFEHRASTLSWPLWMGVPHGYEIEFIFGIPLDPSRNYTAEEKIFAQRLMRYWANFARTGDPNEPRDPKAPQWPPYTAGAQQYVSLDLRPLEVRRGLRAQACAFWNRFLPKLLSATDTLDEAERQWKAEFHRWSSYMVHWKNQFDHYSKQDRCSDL
Structure (SMILES),inhibition [1] [%],inhibition [2] [%],inhibition [3] [%],Ki [4] [µM],IC50 [5] [µM],also measured
O=C(CCC1CCN(CC2CCCCC2)CC1)c1ccc(O)cc1,35,102,58,0.0176,,
COc1c(C(=O)CCC2CCN(CC3CCCCC3)CC2)cc(F)c(N)c1I,89,89,2,,0.234,
Nc1ccc(C(=O)CCC2CCN(CC3CCCCC3)CC2)c(OCCF)c1,79,100,27,0.0399,0.318,
COc1cc(N)c(F)cc1C(=O)CCC1CCN(CC2CCCCC2)CC1,,,,,,"Ki [6]: 0.0096 µM; IC50 [7]: 6.2 µM; EC50 [8]: 0.0013 µM; solubility thermodynamic [9]: 2 µM; solubility thermodynamic [10]: 104 µM; solubility thermodynamic [11]: 444 µM; inhibition at 24 h, 10 µM [12]: 111%; inhibition at 24 h, 1 µM [13]: 125%; inhibition at 72 h, 10 µM [14]: 0%; inhibition at 72 h, 1 µM [15]: 0%; Activity [16]: Non-toxic; Activity [17]: Non-toxic; Activity [18]: Non-toxic; Activity [19]: Non-toxic; bioavailability [20]: 3.6%; bioavailability [21]: 12.4%; AUC [22]: 9.26 ng·h/mL; AUC [23]: 7.66 ng·h/mL"
COc1ccccc1C(=O)CCC1CCN(CC2CCCCC2)CC1,85,102,31,0.121,0.166,
COc1cc(N)c(I)cc1C(=O)CCC1CCN(CC2CCCCC2)CC1,,103,36,,,inhibition [24]: 88%
Nc1cc(OCCF)c(C(=O)CCC2CCN(CC3CCCCC3)CC2)cc1I,45,101,22,0.521,,
COc1cc(N)ccc1C(=O)CCC1CCN(CC2CCCCC2)CC1,,96,10,,,inhibition [24]: 97%
CCOc1cc(N)ccc1C(=O)CCC1CCN(CC2CCCCC2)CC1,93,101,38,0.0247,0.0871,
CCOc1cc(N)c(Cl)cc1C(=O)CCC1CCN(CC2CCCCC2)CC1,69,103,86,,,
Nc1cc(OCCF)c(C(=O)CCC2CCN(CC3CCCCC3)CC2)cc1Cl,60,102,78,,,
